Rows were chosen to be rich in hits. Some 2.6% of all compounds tested hit in one or more screens of this group.
SENP8 block-1: inhibitors of human SENP8 protease; inhibition, % at 10 µM; 330,000 tested, 1.2% active; Q96LD8; purified SENP8, Z-RLRGG-aminoluciferin cleavage, luminescence; in the data active means inhibition above about 50%
SENP6 block: SENP6 protease inhibition; inhibition, % at 10 µM; Recombinant SENP6 catalytic domain, aminoluciferin luminescence; 330,000 tested, 1.8% active;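 active means inhibition above about 50% at the single tested dose, limit read from the data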
Target sequence (Q9GZR1 628-1112 limits assumed): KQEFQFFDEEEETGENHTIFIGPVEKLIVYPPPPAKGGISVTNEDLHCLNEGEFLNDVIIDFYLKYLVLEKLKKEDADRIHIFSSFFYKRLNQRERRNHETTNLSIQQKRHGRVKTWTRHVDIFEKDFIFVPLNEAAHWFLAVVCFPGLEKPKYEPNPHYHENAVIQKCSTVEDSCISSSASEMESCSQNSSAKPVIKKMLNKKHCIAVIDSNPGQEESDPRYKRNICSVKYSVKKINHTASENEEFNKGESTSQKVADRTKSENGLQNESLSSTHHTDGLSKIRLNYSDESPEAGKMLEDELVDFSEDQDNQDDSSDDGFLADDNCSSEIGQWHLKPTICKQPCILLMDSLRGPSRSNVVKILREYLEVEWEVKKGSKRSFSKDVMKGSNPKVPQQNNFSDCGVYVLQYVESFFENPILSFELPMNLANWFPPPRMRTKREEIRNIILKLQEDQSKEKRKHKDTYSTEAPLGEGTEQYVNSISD
SENP1 inh: SENP1 (human) catalytic domain inhibition; Q9P0U3; recombinant SENP1 catalytic domain, CyPet-SUMO1-YPet FRET cleavage; inhibition, % at 10 µM; 360,000 tested, 0.21% active; AID 624204;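 active means inhibition at least 30% at 10 µM, raw YFP signal under a set limit, fluorescence ratio 0.5 to 1.5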
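Test system: hSENP1 catalytic domain, recombinant; Amount: 20 pM final SENP1 enzyme; Medium: Tris pH 8 buffer plus EDTA, NaCl, BME, BSA, NP40, catalase; Schedule: 50 min enzyme reaction, room temperature, light-protected; Technique: FRET fluorescence in CFP and YFP emission channels; Controls: no-enzyme wells low, DMSO-plus-enzyme wells high control.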
Platelet DG rel: platelet dense granule release activity; human platelet-rich plasma, SFLLRN dense granule ATP release, luminescence; inhibition, %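 (compounds screened at 7.5 µM in platelet-rich plasma)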; 300,000 tested, 0.22% active; AID 1663;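 active means mean replicate score, as percent of positive control, at or above 50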
SENP7 inh: blocks the human protease SENP7. Q9BQF6. recombinant SENP7, Z-RLRGG-aminoluciferin luminescence, 40 min. inhibition, % at 5 µM. 330,000 tested, 1.5% active. AID 434973;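 active means inhibition above about 50% at the single test dose, limit read from the data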
SENP8 block-2: blocks human SENP8 cleavage of Nedd8 substrate; recombinant SENP8, Nedd8 substrate fluorescence; inhibition, % at 20 µM; 360,000 tested, 0.64% active; AID 602440; in the data active means inhibition mostly above about 40%, no sharp cut-off; inactive means mostly below about 27%
SENP8 conf: human SENP8 inhibition, confirmed | 6,200 tested, 40% active | inhibition, % at 12.5 µM | shares compounds with SENP7 inh | Recombinant SENP8, Z-RLRGG-aminoluciferin luminescence, 60 min;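 active means mean inhibition across replicates above about 50%, limit read from the data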
SENP6 confirm: confirmation of human SENP6 protease inhibitors; shares compounds with SENP7 inh; recombinant SENP6, Z-RLRGG-aminoluciferin luminescence; inhibition, % at 12.5 µM; 6,200 tested, 58% active; AID 488915
SENP7 confirm: human SENP7 inhibition, confirmed | shares compounds with SENP7 inh | recombinant SENP7, Z-RLRGG-aminoluciferin luminescence, 40 min | inhibition, % at 12.5 µM | 6,200 tested, 69% active
Casp3 select: selectivity test for SENP inhibitors: human caspase-3 inhibition; AID 488918; inhibition, % at 12.5 µM; purified caspase-3, Z-DEVD-aminoluciferin luminescence, 60 min; 6,200 tested, 60% active; shares compounds with SENP7 inh;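 active means mean inhibition above about 50%, limit read from the data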
Target sequence (P42574 28-227 limits assumed): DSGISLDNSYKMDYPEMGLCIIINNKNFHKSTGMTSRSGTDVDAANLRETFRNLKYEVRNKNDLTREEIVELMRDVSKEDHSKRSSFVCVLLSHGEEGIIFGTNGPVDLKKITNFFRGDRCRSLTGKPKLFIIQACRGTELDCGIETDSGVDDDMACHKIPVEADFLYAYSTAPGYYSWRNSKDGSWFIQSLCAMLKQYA
Luc interf: counter-screen for SENP inhibitors: luminescence interference. shares compounds with SENP7 inh. Pre-incubated SENP8/Z-RLRGG-aminoluciferin, luciferase luminescence interference. inhibition, % at 12.5 µM. 6,200 tested, 39% active;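 active means mean inhibition above about 50% when retested at one dose, limit read from the data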
Large screens that a line does not name were inactive (follow-up assays come after a bar, where shown).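 How the source made its calls, unless noted: active means mean inhibition above about 50% in the one-dose retest (limit read from the data); inactive means the rest.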

COc1ccc(N2CCN(c3n[nH]c(N)n3)CC2)cc1	none
C=CCNC(=O)c1ccc2c3n(nc2c1)-c1ccccc1CO3	SENP8 block-1 77, SENP6 block 80, SENP7 inh 75 | SENP8 conf 76 | SENP6 confirm 75 | SENP7 confirm 94 | Casp3 select 90 | Luc interf 82
Cc1ncsc1C(=O)Nc1nc2c(s1)CC(C)CC2 (centres undefined)	SENP8 block-1 92.1, SENP6 block 96.1, SENP7 inh 98.1 | SENP8 conf inactive | SENP6 confirm 72.4 | SENP7 confirm 93.4 | Casp3 select 84.3 | Luc interf inactive
O=C(O)c1ccc(N/N=C/c2ccc(OC(=O)c3cccc(Cl)c3)cc2)cc1	SENP8 block-1 80 | SENP8 conf inactive | SENP6 confirm inactive | SENP7 confirm inactive | Casp3 select inactive | Luc interf inactive
Cc1cc2oc(=O)cc(-c3ccccc3)c2c(C)c1-c1ccc(N(C)C)cc1	none (no result: SENP8 block-1, SENP6 block, Platelet DG rel)
O=c1onc(-c2cccnc2)n1-c1ccccc1F	none
CS(=O)(=O)NCc1ccc(C(=O)NCCOc2ccccc2)cc1	none
O=C(O)c1ccccc1OCc1nc2ccccc2s1	SENP8 block-1 90, SENP6 block 92, SENP7 inh 92 | SENP8 conf 91 | SENP6 confirm 93 | SENP7 confirm 100 | Casp3 select 85 | Luc interf 79
Cc1ccc(-c2cnc(-c3ccncc3)o2)cc1	none
COc1ccc(C(=O)NN/C(=N/S(=O)(=O)c2ccc(C)cc2)c2ccccc2)cc1	SENP8 block-1 54.0, SENP6 block 87.7, SENP7 inh 78.3 | SENP8 conf 68.7 | SENP6 confirm 64.3 | SENP7 confirm 88.3 | Casp3 select 69.9 | Luc interf 72.7
CCOc1ccc(S(=O)(=O)/N=C(/Nc2ccc(OC)cc2)c2ccccc2)cc1	none
Cc1cc(N2CCN(C)CC2)nc2ccc(NC(=S)N3CCN(c4ccc(Cl)cc4)CC3)cc12	SENP6 block 55 | SENP8 conf inactive | SENP6 confirm inactive | SENP7 confirm inactive | Casp3 select inactive | Luc interf inactive
Cc1cc(/C=C(\C#N)C(=O)Nc2ccccc2F)c(C)[nH]1	none
COc1ccc(OC)c(NC(=O)Nc2ccc3c(c2)CCC3)c1	none
O=C(/C=C/Nc1ccc(F)cc1F)c1cccs1	SENP8 block-1 97.0, SENP6 block 96.3, SENP7 inh 98.7 | SENP8 conf inactive | SENP6 confirm 99.7 | SENP7 confirm 103.5 | Casp3 select 97.8 | Luc interf inactive
CC(=O)c1sc(NC(=O)c2cnc(Cl)c(Cl)c2)nc1C	SENP8 block-1 77, SENP6 block 84, SENP7 inh 66 | SENP8 conf inactive | SENP6 confirm 54 | SENP7 confirm inactive | Casp3 select 91 | Luc interf 82
Cc1ccc(NC(=O)c2cccc(C(=O)Nc3ccc(C)cc3C(=O)O)c2)c(C(=O)O)c1	none
CCCN(CC1CC1)C(=O)COC(=O)c1oc2ccc(OCC)cc2c1C	none (no result: Platelet DG rel)
CCc1ccc(NC(=O)Nc2cccs2)cc1	SENP8 block-1 57.2, SENP6 block 78.1 | SENP8 conf inactive | SENP6 confirm 55.8 | SENP7 confirm 89.1 | Casp3 select 52.8 | Luc interf inactive
CC1CCc2nc(NC(=O)C3COc4ccccc4O3)sc2C1 (centres undefined)	SENP6 block 74.7 | SENP8 conf 71.5 | SENP6 confirm 72.3 | SENP7 confirm 91.3 | Casp3 select 58.9 | Luc interf inactive
O=C(Nc1ccccc1C(=O)O)c1cccc(F)c1	SENP8 block-1 51, SENP6 block 75 | SENP8 conf 75 | SENP6 confirm 70 | SENP7 confirm 92 | Casp3 select 87 | Luc interf 75
S=C(NC12CC3CC(CC(C3)C1)C2)N1CCOCC1	none
Cc1c(C(=O)O)cccc1-c1ccc(/C=C2\SC(=O)NC2=O)o1	SENP8 block-1 98, SENP6 block 98, SENP7 inh 91 | SENP8 conf 99 | SENP6 confirm 100 | SENP7 confirm 103 | Casp3 select 97 | Luc interf 97
COc1cccc(CN2CCN(C(=O)Nc3ccc([N+](=O)[O-])cc3)CC2)c1	none
O=c1c2sc(-c3ccccc3)cc2nc2n1CCC2	SENP8 block-1 81, SENP6 block 93, SENP7 inh 91 | SENP8 conf 89 | SENP6 confirm 89 | SENP7 confirm 99 | Casp3 select 95 | Luc interf 90
O=C(c1ccc2c3n(nc2c1)-c1ccc(Cl)cc1CO3)N1CCCCC1	SENP8 block-1 86, SENP6 block 87, SENP7 inh 84 | SENP8 conf 84 | SENP6 confirm 94 | SENP7 confirm 100 | Casp3 select 94 | Luc interf inactive
CC(=O)Nc1ccc(C(=O)COC(=O)C2CC2)c(F)c1	none (no result: Platelet DG rel)
Cc1occc1C(=O)Nc1ccccc1C(=O)O	none
Cc1ccc(/C=C/c2nnc(-c3cccc(C)c3)o2)cc1	SENP8 block-1 68, SENP6 block 80 | SENP8 conf inactive | SENP6 confirm inactive | SENP7 confirm inactive | Casp3 select inactive | Luc interf inactive
CCOC(=O)C1Nc2ccc(C)cc2C2C=CCC12 (centres undefined)	none
Cc1ccc(S(=O)(=O)/N=C(/NC(=S)Nc2ccccc2)c2ccccc2)cc1	SENP6 block 73.6 | SENP8 conf 67.2 | SENP6 confirm 65.4 | SENP7 confirm 85.8 | Casp3 select inactive | Luc interf inactive
O=C(Nc1ccccn1)c1ccc2c(c1)OCCO2	SENP8 block-1 61, SENP7 inh 80 | SENP8 conf inactive | SENP6 confirm 70 | SENP7 confirm 92 | Casp3 select 89 | Luc interf 72
O=C(NCCO)c1ccc2c3n(nc2c1)-c1ccc(Cl)cc1CO3	none
CC(=O)OCCCNc1cc(Sc2ccc(C)cc2)c2nonc2c1[N+](=O)[O-]	none
CCCc1nnc(NC(=O)C(=O)NCCN(CC)CC)s1	none (no result: SENP8 block-1, SENP6 block, SENP7 inh)
Nc1ccc2oc(-c3cccc(Br)c3)nc2c1	SENP8 block-1 82, SENP6 block 90, SENP7 inh 90 | SENP8 conf 58 | SENP6 confirm 82 | SENP7 confirm 98 | Casp3 select 74 | Luc interf inactive
c1ccc(-c2nnc(-c3ccccn3)s2)nc1	SENP8 block-1 83, SENP6 block 90, SENP7 inh 89 | SENP8 conf 91 | SENP6 confirm 93 | SENP7 confirm 102 | Casp3 select 96 | Luc interf 88
COc1cc2cnc(-c3ccccc3)c(-c3cccc(C(F)(F)F)c3)c2cc1OC	none (no result: Platelet DG rel)
COc1ccc(/C=N/Nc2cc(C)nc3ccc(OC)cc23)c(OC)c1	none

Assay outcomes from PubChem.
